Compound activity (PubChem BioAssay)
The list is not random: actives were taken first. Their share in the collection is about 3.8%.
OX1R antag-1: OX1R (human) antagonism; O43613; AID 485270; inhibition, % at 6.6 µM; actives 1.8% (n = 330,000); OX1R-expressing cells, FRET antagonist read-out; in the data active = inhibition mostly above about 38%, no sharp cut-off; inactive = mostly below about 40%;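 also: 0% = agonist challenge alone and 100% = reference antagonist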
Target sequence (O43613 whole entry, looked up): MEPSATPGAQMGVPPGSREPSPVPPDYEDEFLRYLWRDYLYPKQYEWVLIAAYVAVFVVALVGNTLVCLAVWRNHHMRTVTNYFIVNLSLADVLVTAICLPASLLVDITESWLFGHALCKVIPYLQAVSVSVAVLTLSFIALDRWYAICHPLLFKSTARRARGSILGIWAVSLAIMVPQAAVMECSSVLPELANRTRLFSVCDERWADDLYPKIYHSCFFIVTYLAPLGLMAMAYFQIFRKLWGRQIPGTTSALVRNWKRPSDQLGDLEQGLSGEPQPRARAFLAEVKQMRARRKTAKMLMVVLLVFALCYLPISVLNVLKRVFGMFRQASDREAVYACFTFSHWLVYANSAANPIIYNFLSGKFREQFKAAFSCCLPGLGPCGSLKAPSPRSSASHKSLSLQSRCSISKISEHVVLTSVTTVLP
MPTP inh: inhibitors of mitochondrial permeability transition pore. inhibition, % at 10 µM. isolated mouse mitochondria, Ca2+ swelling absorbance, 30 min. AID 602449. actives 1.4% (n = 360,000);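 active = inhibition of 50% or more, scaled per plate between neutral and stimulator controls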;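 also: 0% = DMSO wells given calcium and 100% = 1 mM EGTA wells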
GPR7 antagonist: blocks human GPR7 receptor signaling. P48145. GPR7-expressing cells, fluorescence antagonist assay. inhibition, % at 4.4 µM. actives 1.1% (n = 290,000); in the data active = inhibition above about 16%, passing the limit was not always enough;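 also: cells stimulated with the agonist NPW; 0% = agonist with vehicle and 100% = vehicle without agonist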
CHO parental Ca: counter-screen: ATP calcium response change in parental CHO cells. parental CHO-K1, ATP-induced calcium, Fluo-8 fluorescence. inhibition, % at 5.6 µM. actives 0.63% (n = 330,000);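 active = inhibition above that plate's mean sample inhibition plus 3 SD, cut at about 26% in these data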;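 also: 0% = ATP-challenged DMSO wells and 100% = DMSO wells without ATP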
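Test system: untransfected parental CHO cell line; also added: ATP stimulus; dosing: 5.6 µM, single dose; signal: calcium-sensitive Fluo-8 fluorescence; measure: percent inhibition of ATP-evoked calcium rise, normalized to controls; benchmarks: low control ATP plus DMSO, high control DMSO only; replication: one well per compound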
OX1R antag-2: human HCRTR1 antagonism; actives 0.43% (n = 330,000); AID 434989; CHO/OX1R cells, Fluo-8 calcium fluorescence, orexin A; inhibition, % at 5 µM;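 active = inhibition above its plate's threshold, mean inhibition of all tested compounds on the plate plus 3 SD, cut at about 37% in these data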;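 also: 0% = orexin A challenge wells and 100% = SB-334867-A antagonist wells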
Active calls of the source: *; . = not tested or not shown.

SMILES	OX1R antag-1	MPTP inh	GPR7 antagonist	CHO parental Ca	OX1R antag-2
Nc1nonc1-n1nnc(C(=O)N/N=C/c2cccnc2)c1CSc1ccccc1	28.4	0.9	0.4	-9.0	10.0
Cc1cccc(NC(=S)NNC(=O)c2cc3c(s2)CCC(C)C3)c1C (stereo not given)	18.4	16.5	-17.1	-27.9	-15.3
O=C(Nc1ccccc1)c1ccc(CN2CCc3ccccc3C2)cc1	18.3	-0.6	-0.3	-1.3	-16.9
COc1ccc(C2NC3=C(CCCC3)C(C#N)(C#N)C2(C#N)C#N)cc1 (stereo not given)	1.3	.	-4.1	1.9	5.3
COC(=O)C1CCN(C(=O)COC(=O)CSc2ccc(C(N)=O)cc2[N+](=O)[O-])CC1	37.1*	-0.4	.	-1.5	-6.7
CC[n+]1ccccc1/C=C/c1ccc(N(C)C)cc1	.	1.6	1.3	.	.
COc1ccc(/C=C/c2nnc(NC(C)=O)s2)cc1	22.1	3.8	1.9	-19.8	-26.2
N#CCN1C(=S)N=C(Nc2cccc(Cl)c2)C12CCCCC2	42.5	-0.4	-18.1	47.1*	-10.7
COc1ccc(CNC(=O)CSc2nc(SC)ns2)cc1	10.6	3.8	-2.9	98.3*	-21.3
O=C(COc1ccc(Br)cc1)NCC1COc2ccccc2O1 (stereo not given)	9.7	-1.5	.	-8.9	0.1
Cc1ccc(S(=O)(=O)NC(=O)NC2=NC(C)(C)N(c3ccc(Cl)c(Cl)c3)C(N)=N2)cc1	.	-0.1	.	.	.
COc1ccc(NC(=O)c2cc(-c3cc(C)ccc3O)n[nH]2)cc1Cl	71.3*	23.5	-8.8	-6.5	4.5
CN(CC(=O)Nc1ccc(F)cc1)C(=O)CSc1nccn1C	8.8	-0.9	.	4.8	-10.8
Cc1ccccc1CSc1nnc(C)c(=O)[nH]1	17.1	0.2	17.4*	0.3	-7.8
O=[N+]([O-])c1ccc(Nc2ccccn2)c([N+](=O)[O-])c1	36.3*	-0.2	-7.6	-2.3	-13.2
COc1ccc(-c2nn3c(-c4ccc(F)cc4)nnc3s2)cc1	7.7	3.5	20.2	-6.3	-13.7
Cc1cc(C)c(OCC(=O)Nc2cccc(NC(=O)c3ccco3)c2)c(Br)c1	63.8*	6.1	-10.5	31.9*	28.1
COc1ccc(-c2coc(CCC(=O)N3CCN(c4cc(C)ccc4C)CC3)n2)cc1	10.8	3.0	.	-14.9	-9.9
O=[N+]([O-])c1ccc(S(=O)(=O)NCCc2cn3ccccc3n2)cc1	42.4*	-2.0	-7.4	-8.1	-11.2
CCc1ccc(CNC(=O)C2Cc3cc(S(=O)(=O)N4CCCC4)ccc3N2C(C)=O)cc1 (stereo not given)	3.7	-0.3	1.7	-19.1	-41.7
O=[N+]([O-])c1c(Nc2ccc(Br)cc2)ccc2nonc12	13.4	-0.3	-7.0	-4.0	-9.9
CCCCS(=O)(=O)N1CCC(C(=O)Oc2ccc(Cl)cc2)CC1	-5.6	-0.2	-12.8	-8.3	-4.5
O=S(=O)(NCc1cc(-c2ccc(Cl)cc2)no1)c1ccc(Cl)cc1	20.4	27.1	-11.9	92.6*	51.1*
O=C(c1cccc2nc3ccccc3nc12)N1CCOCC1	45.7	0.5	-2.2	-28.8	-9.1
Cc1ccc(S(=O)(=O)Nc2cccc3cccnc23)cc1	19.2	-0.7	8.8	41.7*	27.0
SMILES	OX1R antag-1	MPTP inh	GPR7 antagonist	CHO parental Ca	OX1R antag-2
Cc1csc(NC(=O)C2CCCO2)n1 (stereo not given)	6.9	-1.1	14.3*	2.2	-10.7
Cc1cccc(N=C2NC(=O)c3cc([N+](=O)[O-])ccc32)c1	69.7*	4.0	-3.8	-6.5	0.3
O=C(COC(=O)c1cc([N+](=O)[O-])ccc1N1CCOCC1)NCc1ccccc1	.	-0.4	.	.	.
COc1ccc(C(=O)Nc2ccc(C3CC3(Cl)Cl)cc2)cc1 (stereo not given)	39.4	-1.5	-7.7	36.8*	10.2
CC(NC(=O)COC(=O)c1cc([N+](=O)[O-])ccc1N1CCOCC1)c1ccc(F)cc1 (stereo not given)	39.5*	-0.3	.	-16.0	-15.4
O=C(Nc1ccccc1)Nc1nc(-c2ccc(Cl)cc2)cs1	29.0	35.1	-5.2	11.8	7.8
Cc1ccccc1NS(=O)(=O)c1cc(C(=O)NCc2ccncc2)ccc1Cl	17.7	-1.7	6.2	-17.4	-16.1
CC(C)(C)c1ccc(OCCn2nc(C(=O)O)c3ccccc3c2=O)cc1	21.1	2.5	-22.9	28.9*	45.9*
O=C(Nc1ccc(Cl)cc1)NN1CCCCCC1	.	1.1	.	.	.
CN(NS(=O)(=O)c1ccc(Cl)cc1)c1nc(C(F)(F)F)nc2ccccc12	55.3*	6.9	-1.6	4.0	-20.7
O=c1[nH]c(/C=C\c2ccc(O)c(Cl)c2)nc(O)c1[N+](=O)[O-]	51.3*	0.1	-6.4	6.9	-9.9
Cc1c(Cl)cccc1NC(=O)C(=O)NNC(=O)c1ccccc1F	17.8	0.1	6.4	23.8*	4.3
O=C(OCc1cncs1)c1ccccc1	4.3	-0.2	-10.7	-2.1	-9.9
Cc1cc(-c2cc(C(=O)Nc3ccccc3)on2)nc(NC2CCCC2)n1	17.2	.	.	-11.2	-12.8
O=C(CSCc1cccc(Br)c1)N/N=C/c1ccc2c(c1)OCO2	63.2*	4.8	7.1	15.8	12.3
Cn1cccc1CC(=O)N/N=C\c1c2ccccc2cc2ccccc12	38.9*	1.3	3.0	-29.1	-14.3
Cc1ccc(NC(=O)COc2ccccc2C(=O)Nc2ccccc2)cc1Cl	12.5	-0.3	-11.3	-3.1	-11.6
O=c1[nH]c(-[n+]2ccccc2)c(/C=N/N=C(\[O-])c2ccccc2)s1	41.4*	3.5	-8.3	-6.2	-9.7
COc1ccc(CCOC(=O)c2ccc(N)c([N+](=O)[O-])c2)cc1	32.5	1.5	-9.6	47.1*	19.5
CC(C)(NS(=O)(=O)OCC(Cl)(Cl)Cl)c1ccccc1	38.1	-0.9	-6.2	-8.2	-15.4
CCC(=O)Nc1ccc(C(=O)N/N=C/c2ccc([N+](=O)[O-])cc2)cc1	39.9	0.0	-7.0	-8.9	-4.7
CC(=O)Nc1ccc(N/C=C(\C#N)S(=O)(=O)c2ccc(Cl)cc2)cc1	0.7	0.4	-5.2	-5.2	-19.4
O=C(CCC(=O)c1ccc(F)cc1)NCC1(N2CCCCC2)CCCCC1	3.1	0.4	.	-18.9	-16.4
COc1ccc(CNC(=O)COc2cc3c(c4oc(=O)cc(C)c24)CCC(C)(C)O3)cc1OC	42.5*	-0.1	9.3	-9.4	-17.1
Cc1ccc(C)c(N2CCN(C(=O)CCS(=O)(=O)c3ccc4c(c3)NC(=O)CO4)CC2)c1	23.9	1.1	3.4	56.7*	65.7*
N#Cc1ccc(NC(=O)CN2C(=O)NC3(CCCC3)C2=O)cc1	17.9	0.9	-1.9	5.6	-7.2
Cc1ccc(Nc2ccc3nonc3c2[N+](=O)[O-])cc1	64.3*	0.6	3.7	-16.6	-6.8
CSc1ccc(CN(C)C(=O)C(Cc2ccccc2)NC(=O)c2ccccc2)cc1 (stereo not given)	69.7*	0.0	10.8	-22.9	-0.9
